From ChEMBL document CHEMBL4396951, “Optimization and anti-inflammatory evaluation of methyl gallate derivatives as a myeloid differentiation protein 2 inhibitor” (Bioorg Med Chem, 2019)
Activity calls are given as the source filed them. The rule behind the calls is not given here.

Assays:
Peritoneal macrophage [1] = experiment: Antiinflammatory activity in C57BL/6 mouse primary peritoneal macrophages assessed as inhibition of LPS-induced IL-6 production at 10 uM preincubated for 30 mins followed by LPS stimulation and measured after 24 hrs by sandwich ELISA; assay type: functional, cell-based
Method in brief: (§1)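 Thioglycollate-elicited mouse peritoneal macrophages in RPMI-1640/10% FBS. Compound pretreatment for 30 min (10 μM for single-point screening, graded concentrations for dose-response), then 0.5 μg/mL LPS for 24 h. TNF-α and IL-6 in culture medium measured by sandwich ELISA and normalized to total protein in cell lysates; n = 3.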

Peritoneal macrophage [2] = experiment: Antiinflammatory activity in C57BL/6 mouse primary peritoneal macrophages assessed as inhibition of LPS-induced TNFalpha production at 10 uM preincubated for 30 mins followed by LPS stimulation and measured after 24 hrs by sandwich ELISA; assay type: functional, cell-based; method in brief: as §1
Peritoneal macrophage [3] = experiment: Antiinflammatory activity in C57BL/6 mouse primary peritoneal macrophages assessed as inhibition of LPS-induced IL-6 production at 10 uM preincubated for 30 mins followed by LPS stimulation and measured after 24 hrs by sandwich ELISA relative to control; assay type: functional; details: C57BL/6, Peritoneal macrophage; method in brief: as §1
Peritoneal macrophage [4] = experiment: Antiinflammatory activity in C57BL/6 mouse primary peritoneal macrophages assessed as inhibition of LPS-induced TNFalpha production at 10 uM preincubated for 30 mins followed by LPS stimulation and measured after 24 hrs by sandwich ELISA relative to control; assay type: functional; details: C57BL/6, Peritoneal macrophage; method in brief: as §1
Peritoneal macrophage [5] = experiment: Antiinflammatory activity in C57BL/6 mouse primary peritoneal macrophages assessed as inhibition of LPS-induced IL-6 production preincubated for 30 mins followed by LPS stimulation and measured after 24 hrs by sandwich ELISA; assay type: functional, cell-based; method in brief: as §1
Peritoneal macrophage [6] = experiment: Antiinflammatory activity in C57BL/6 mouse primary peritoneal macrophages assessed as inhibition of LPS-induced TNFalpha production preincubated for 30 mins followed by LPS stimulation and measured after 24 hrs by sandwich ELISA; assay type: functional, cell-based; method in brief: as §1
[7] = Stability of compound in pH 7.4 phosphate buffer at 20 uM measured up to 25 mins by UV-VIS spectroscopy; assay type: physicochemical; details: pH 7.4, 25 min

| SMILES | inhibition (Peritoneal macrophage [1]) | inhibition (Peritoneal macrophage [2]) | further results |
| --- | --- | --- | --- |
| COc1ccc(OC)c(/C=C/C(=O)Nc2ccc3c(c2)CCC3)c1 | Active | Active |  |
| COc1ccc2cc(C(=O)Nc3ccc4c(c3)CCC4)[nH]c2c1 | Active | Active | inhibition at 10 µM (Peritoneal macrophage [3]): > 50%; inhibition at 10 µM (Peritoneal macrophage [4]): > 50%; inhibition (Peritoneal macrophage [5]): Dose-dependent effect; inhibition (Peritoneal macrophage [6]): Dose-dependent effect; Stability [7]: Stable |
| Cc1ccc(C(=O)Nc2ccc3c(c2)CCC3)s1 | Active | Active |  |
| O=C(CCCc1c[nH]c2ccccc12)Nc1ccc2c(c1)CCC2 | Active | Active |  |
| CN(C)c1cccc(C(=O)Nc2ccc3c(c2)CCC3)c1 | Active | Active |  |
| COc1ccc(NC(=O)c2cc(O)c(O)c(O)c2)cc1 | Active | Active |  |
| O=C(Nc1ccc2c(c1)CCC2)c1cccc(N2CCOCC2)c1 | Active | Active |  |
| CC(=O)N1CCc2cc(NC(=O)c3cc(O)c(O)c(O)c3)ccc21 | Active | Active |  |
| O=C(Nc1ccc(N2CCOCC2)cc1)c1cc(O)c(O)c(O)c1 | Active | Active |  |
| O=C(Nc1ccc(F)cc1)c1cc(O)c(O)c(O)c1 | Active | Active |  |
| O=C(/C=C/c1ccccc1C(F)(F)F)Nc1ccc2c(c1)CCC2 | Active | Active |  |
| CCOc1ccc(NC(=O)c2cc(O)c(O)c(O)c2)cc1 | Active | Active |  |
| O=C(/C=C/c1cccc(OC(F)(F)F)c1)Nc1ccc2c(c1)CCC2 | Active | Active |  |
| COc1cc(NC(=O)c2cc(O)c(O)c(O)c2)cc(OC)c1 | Active | Active |  |
| CN(C)c1ccccc1C(=O)Nc1ccc2c(c1)CCC2 | Active | Active | inhibition at 10 µM (Peritoneal macrophage [3]): > 50%; inhibition at 10 µM (Peritoneal macrophage [4]): > 50%; inhibition (Peritoneal macrophage [5]): Dose-dependent effect; inhibition (Peritoneal macrophage [6]): Dose-dependent effect; Stability [7]: Stable |
| O=C(Nc1ccc2cc[nH]c2c1)c1cc(O)c(O)c(O)c1 | Active | Active |  |
| CN1CCN(Cc2ccc(NC(=O)c3cc(O)c(O)c(O)c3)cc2)CC1 | Active | Active |  |
| CC(=O)Nc1ccc(C(=O)Nc2ccc3c(c2)CCC3)cc1 | Active | Active |  |
| COc1cc(CC(=O)Nc2ccc3c(c2)CCC3)cc(OC)c1 | Active | Active |  |

| SMILES | inhibition (Peritoneal macrophage [1]) | inhibition (Peritoneal macrophage [2]) | further results |
| --- | --- | --- | --- |
| Cc1ncsc1C(=O)Nc1ccc2c(c1)CCC2 | Active | Active |  |
| COc1cc(/C=C/C(=O)Nc2ccc3c(c2)CCC3)cc(OC)c1OC | Active | Active |  |
| O=C(NCc1ccccc1)c1cc(O)c(O)c(O)c1 | Active | Active |  |
| O=C(Cc1ccc([N+](=O)[O-])cc1[N+](=O)[O-])Nc1ccc2c(c1)CCC2 | Active | Active |  |
| O=C(Nc1ccc2c(c1)CCC2)c1cc2ccccc2[nH]1 | Active | Active |  |
| COc1cc(/C=C/C(=O)Nc2ccc3c(c2)CCC3)cc(OC)c1O | Active | Active |  |
| O=C(Nc1ccccc1)c1cc(O)c(O)c(O)c1 | Active | Active |  |
| O=C(Nc1ccc2c(c1)CCC2)c1c(Cl)cccc1Cl | Active | Active |  |
| O=C(Nc1ccc2c(c1)CCC2)c1ccccc1C(F)(F)F | Active | Active |  |
| CN1CCN(c2ccc(NC(=O)c3cc(O)c(O)c(O)c3)cc2)CC1 | Active | Active |  |
| O=C(Nc1ccc2c(c1)CCC2)c1cc(Cl)nc(Cl)c1 | Active | Active |  |
| COc1ccccc1CNC(=O)c1cc(O)c(O)c(O)c1 | Active | Active |  |
| O=C(Nc1ccc2c(c1)CCC2)c1cccc(N2CCCC2)c1 | Active | Active |  |
| CCN(CC)c1ccc(C(=O)Nc2ccc3c(c2)CCC3)cc1 | Active | Active |  |
| O=C(Cc1cccc2ccccc12)Nc1ccc2c(c1)CCC2 | Active | Active | inhibition at 10 µM (Peritoneal macrophage [3]): > 50%; inhibition at 10 µM (Peritoneal macrophage [4]): > 50%; inhibition (Peritoneal macrophage [5]): Dose-dependent effect; inhibition (Peritoneal macrophage [6]): Dose-dependent effect; Stability [7]: Stable |
| COc1ccc(CNC(=O)c2cc(O)c(O)c(O)c2)cc1OC | Active | Active |  |
| O=C(Nc1ccc2c(c1)CCC2)c1ccc(Cl)c([N+](=O)[O-])c1 | Active | Active |  |
| COc1ccc(/C=C/C(=O)Nc2ccc3c(c2)CCC3)cc1O | Active | Active |  |
| COc1ccc(/C=C/C(=O)Nc2ccc3c(c2)CCC3)cc1OC | Active | Active |  |
